From ChEMBL document CHEMBL1148940, “New luffariellolide derivatives from the Indonesian sponge Acanthodendrilla sp” (2004)
Values after ≈ are worked out from the molar mass of the structure shown. Active and inactive are the calls of the source.

Legend:
L5178Y = test: Cytotoxicity against mouse L5178Y cells by MTT assay; format: functional; details: read-out: ED50 (the source's name)
PC-12 = test: Cytotoxicity against rat PC12 cells by MTT assay; format: functional, cell-based
Escherichia coli [1] = test: Antimicrobial activity against Escherichia coli DSM 10290 at 10 ug/disk after 24 hrs; format: functional; details: for zone of inhibition at 10 µg/disc: DSM 10290, 24 h, read-out: IZ
Method in brief: (§1)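 Agar plate disk diffusion: disks impregnated with sample (5 or 10 µg per disk) placed on agar plates pre-inoculated with the test organism; solvent controls run against each organism. Plates incubated at 37 °C for 24 h, then clear inhibition zones around the disk measured in mm; sample scored active when zone exceeded 7 mm.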

Bacillus subtilis [2] = test: Antimicrobial activity against Bacillus subtilis DSM 2109 at 10 ug/disk after 24 hrs; format: functional; details: DSM 2109, 24 h, read-out: IZ; method in brief: as §1
Candida albicans [3] = test: Antimicrobial activity against Candida albicans at 5 ug/disk after 24 hrs; format: functional; method in brief: as §1
Escherichia coli [4] = test: Antimicrobial activity against Escherichia coli DSM 10290 at 5 ug/disk after 24 hrs; format: functional
Method in brief: (§2)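 Agar plate disk diffusion: disks impregnated with test sample (5 or 10 µg per disk) placed on agar plates previously inoculated with the organism, with solvent controls. Plates incubated 24 h at 37 °C. Read-out is the diameter (mm) of the clear inhibition zone around the disk. A sample is scored active when the zone exceeds 7 mm.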

Bacillus subtilis [5] = test: Antimicrobial activity against Bacillus subtilis DSM 2109 at 5 ug/disk after 24 hrs; format: functional; details: for zone of inhibition at 5 µg/disc: DSM 2109, 24 h, read-out: IZ; method in brief: as §1
HeLa = test: Cytotoxicity against human HeLa cells by MTT assay; format: functional, cell-based
Staphylococcus aureus [6] = test: Antimicrobial activity against Staphylococcus aureus ATCC 25923 at 10 ug/disk after 24 hrs; details: for zone of inhibition at 10 µg/disc: ATCC 25923, 24 h, read-out: IZ
Staphylococcus aureus [7] = test: Antimicrobial activity against Staphylococcus aureus ATCC 25923 at 5 ug/disk after 24 hrs; format: functional; method in brief: as §2
Candida albicans [8] = test: Antimicrobial activity against Candida albicans at 10 ug/disk after 24 hrs; format: functional; details: read-out: IZ; method in brief: as §1
Cladosporium herbarum [9] = test: Antimicrobial activity against Cladosporium herbarum DSM 63422 at 10 ug/disk after 24 hrs; format: functional; details: for zone of inhibition at 10 µg/disc: DSM 63422, 24 h, read-out: IZ; method in brief: as §1
Cladosporium herbarum [10] = test: Antimicrobial activity against Cladosporium herbarum DSM 63422 at 5 ug/disk after 24 hrs; format: functional, organism-based; method in brief: as §1
Cladosporium herbarum [11] = test: Antimicrobial activity against Cladosporium herbarum DSM 63422 by serial dilution assay; format: functional

Molecule | EC50 (L5178Y) | Activity (PC-12) | zone of inhibition at 10 µg/disc (Bacillus subtilis [2]) | Activity (Escherichia coli [4]) | Activity (HeLa) | zone of inhibition at 10 µg/disc (Staphylococcus aureus [6]) | Activity (Staphylococcus aureus [7]) | zone of inhibition at 10 µg/disc (Candida albicans [8]) | zone of inhibition at 10 µg/disc (Cladosporium herbarum [9]) | Activity (Cladosporium herbarum [10]) | zone of inhibition at 10 µg/disc (Escherichia coli [1]) | Activity (Candida albicans [3]) | also measured
COC1OC(=O)C=C1CC/C=C(\C)CC/C=C(\C)CCC1=C(C)CCCC1(C)C (stereo not given) | 0.7 µg/mL (≈ 1.75 µM) | inactive | 9 mm | inactive | inactive | 10 mm | inactive | 9 mm | 15 mm | inactive |  |  | Activity (Escherichia coli [1]): inactive; zone of inhibition at 5 µg/disc (Candida albicans [3]; read-out: IZ): 9 mm; zone of inhibition at 5 µg/disc (Bacillus subtilis [5]): 7 mm
CCOC1OC(=O)C=C1CC/C=C(\C)CC/C=C(\C)CCC1=C(C)CCCC1(C)C (stereo not given) | > 100 µg/mL | inactive | 7 mm | inactive | inactive |  | inactive | 9 mm |  | inactive | 12 mm | inactive | Activity (Bacillus subtilis [5]): inactive; Activity (Staphylococcus aureus [6]): inactive; Activity (Cladosporium herbarum [9]): inactive
CC1=C(CC/C(C)=C/CC/C(C)=C/CCC2=CC(=O)OC2O)C(C)(C)CCC1=O (stereo not given) [ACANTHOLIDE B] | > 10 µg/mL | inactive | 12 mm | inactive | inactive | 10 mm | inactive | 10 mm | 10 mm | inactive | 9 mm | inactive | Activity (Bacillus subtilis [5]): inactive
CC(=O)[C@]1(CC/C(C)=C/CC/C(C)=C/CCC2=CC(=O)OC2O)[C@@H](O)CCC1(C)C (stereo not given in full) [ACANTHOLIDE D] | > 10 µg/mL | inactive |  |  | inactive |  |  |  |  |  |  |  | 
CC(=O)[C@]1(CC/C(C)=C/CC/C(C)=C/CCC2=CC(=O)OC2O)[C@H](O)CCC1(C)C (stereo not given in full) [ACANTHOLIDE E] | 7 µg/mL (≈ 16.7 µM) | inactive |  |  | inactive |  |  |  |  |  |  |  | 
CC1=C(CC/C(C)=C/CC/C(C)=C/CCC2=CC(=O)OC2O)C(C)(C)CCC1 (stereo not given) [LUFFARIELLOLIDE] | 3.3 µg/mL (≈ 8.54 µM) | inactive | 12 mm |  | inactive | 11 mm |  | 10 mm | 20 mm | inactive | 10 mm | inactive | MIC (Cladosporium herbarum [11]): 10.4 µg/mL (≈ 26.9 µM); zone of inhibition at 5 µg/disc (Escherichia coli [4]; DSM 10290, 24 h, read-out: IZ): 7 mm; zone of inhibition at 5 µg/disc (Bacillus subtilis [5]): 7 mm; zone of inhibition at 5 µg/disc (Staphylococcus aureus [7]; ATCC 25923, 24 h, read-out: IZ): 7 mm
NYSTATIN |  |  |  |  |  |  |  |  |  |  |  |  | MIC (Cladosporium herbarum [11]): 1.06 µg/mL
